Source: paper PMC7613134 (Nature, 2021)

Legend:
[1] = tested on: m6A peaks on poly-A+-enriched RNA, MOLM-13 cells; assay: m6A-meRIP-seq and meRIP-qPCR in MOLM-13 cells; format: cell-based, human
[2] = Pharmacokinetic analysis in mice; format: in vivo, mouse; conditions: single intra-peritoneal dose of 50 mg/kg, over 24h
[3] = tested on: panel of human AML cell lines; assay: Proliferation assay, AML cell line panel; format: cell-based; conditions: 0.04-50 μM, read on day 6
MOLM-13 cells = assay: Polysome fractionation and RT-qPCR in MOLM-13 cells; format: cell-based, human
In short: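 MOLM-13 cells (5 × 10^7) were exposed to DMSO or 1 μM test compound for 72 h, then to 0.1 mg/ml cycloheximide for 5 min at 37 °C. Lysates were fractionated on a sucrose gradient. RNA from each fraction, or total RNA (RNeasy), was quantified by RT-qPCR in triplicate, normalised to GAPDH, using the standard-curve or comparative CT method.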

primary murine AML cells = assay: Colony forming; format: cell-based, mouse; conditions: 1 μM
In short: (§1)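 Lineage-negative cells from wild-type mice or primary murine AML cells, 10,000 per well, were plated in triplicate wells of M3434 methylcellulose with 1 μM test compound. Colonies were counted after 7 days. Another 10,000 cells were then re-seeded and re-counted weekly through the 3rd replating.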

normal haematopoiesis = assay: Toxicity on normal haematopoiesis in vivo; parameters: species or system mouse; conditions: 50 mg/kg daily for 14 days
[4] = tested on: normal haematopoietic stem and progenitor cells (HSPCs); assay: Colony forming; format: cell-based, mouse; conditions: 1 μM, WT Lin- cells
In short: as §1

[5] = tested on: normal human cord blood CD34+ cells; assay: Colony-forming efficiency of cord blood CD34+ cells; format: cell-based; conditions: 1, 5 or 10 µM
In short: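 Human cord-blood CD34+ cells were plated in StemMACS HSC-CFU semi-solid medium with the test compound at the indicated concentrations or DMSO. Colonies were counted by microscopy 12–14 days after plating.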

[6] = tested on: primary murine MLL-AF9/Flt3^Itd/+ AML; assay: Primary murine MLL-AF9/Flt3Itd/+ AML in vivo model; parameters: species or system mouse
[7] = tested on: human AML patient derived xenografts (PDX); assay: Human AML patient derived xenograft; format: in vivo, mouse
panel of 468 kinases = assay: KINOMEscan kinase binding panel; conditions: 10 µM; inhibition = less than 50% control activity
[8] = tested on: SP1 and BRD4 protein levels, MOLM-13 cells; assay: Western blot of METTL3 biomarkers in MOLM-13; format: cell-based, human; conditions: MOLM-13, 72 hours
In short: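 MOLM-13 cells were exposed to DMSO or indicated concentrations of test compound for 72 h. Pellets were lysed in 50 mM Tris-HCl pH 8, 450 mM NaCl, 0.1% NP-40 and 1 mM EDTA, with 1 mM DTT and protease/phosphatase inhibitors. Immunoblots were probed with anti-SP1, N- and C-terminal anti-BRD4, and actin or GAPDH antibodies.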

METTL16 = molecular target: T1, METTL16 (Homo sapiens, UniProt Q86W50); assay: RNA methyltransferase RFMS activity assay; format: biochemical; conditions: dose-range, top concentration 120 μM
T1 sequence (Q86W50 1-562): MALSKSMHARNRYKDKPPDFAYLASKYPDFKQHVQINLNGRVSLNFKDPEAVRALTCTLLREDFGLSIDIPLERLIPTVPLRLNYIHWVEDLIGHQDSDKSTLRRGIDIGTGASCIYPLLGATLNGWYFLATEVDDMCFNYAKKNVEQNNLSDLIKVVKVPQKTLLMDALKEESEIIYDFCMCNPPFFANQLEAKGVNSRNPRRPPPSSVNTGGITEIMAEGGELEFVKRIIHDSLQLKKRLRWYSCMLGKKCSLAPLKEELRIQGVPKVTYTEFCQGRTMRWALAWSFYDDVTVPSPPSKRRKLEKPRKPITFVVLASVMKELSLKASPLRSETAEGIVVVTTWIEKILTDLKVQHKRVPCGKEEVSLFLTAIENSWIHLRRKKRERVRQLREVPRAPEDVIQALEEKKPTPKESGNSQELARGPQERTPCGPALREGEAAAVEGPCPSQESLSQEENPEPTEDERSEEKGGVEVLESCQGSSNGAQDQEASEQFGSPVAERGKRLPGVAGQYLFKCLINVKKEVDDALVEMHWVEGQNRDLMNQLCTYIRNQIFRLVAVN

[9] = tested on: MOLM-13 and primary murine AML cells; assay: Flow cytometry of differentiation, cell cycle and apoptosis in AML cells; format: cell-based
In short: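 Human and/or mouse AML cells were exposed to DMSO or test compound and analysed at the indicated timepoints on an LSRFortessa. Myeloid differentiation was read by anti-mouse CD11b PE/Cy5 or anti-human CD11b PE staining. Apoptosis was read by Annexin V staining. Cell cycle was read by BrdU incorporation with FITC or APC BrdU flow kits.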

[10] = tested on: m6A on poly-A+-enriched RNA, MOLM-13 cells; assay: RNA nucleoside quantification by mass spectrometry in MOLM-13; format: cell-based, human; conditions: MOLM-13, 24 hours
[11] = tested on: non-leukaemic haemopoietic cell line HPC7; format: cell-based
[12] = molecular target: METTL3/METTL14 heterodimer (Homo sapiens, UniProt Q86U44); assay: Surface plasmon resonance; format: binding; conditions: 50 µM SAM in running buffer
METTL3/14 = conditions: read-out: Km of SAM for METTL3/14; cited from earlier work
[13] = murine or patient-derived AML cells from treated primary transplants
[14] = MOLM-13 and primary murine AML cells

Chain of METTL3/METTL14 heterodimer (Q86U44 whole entry): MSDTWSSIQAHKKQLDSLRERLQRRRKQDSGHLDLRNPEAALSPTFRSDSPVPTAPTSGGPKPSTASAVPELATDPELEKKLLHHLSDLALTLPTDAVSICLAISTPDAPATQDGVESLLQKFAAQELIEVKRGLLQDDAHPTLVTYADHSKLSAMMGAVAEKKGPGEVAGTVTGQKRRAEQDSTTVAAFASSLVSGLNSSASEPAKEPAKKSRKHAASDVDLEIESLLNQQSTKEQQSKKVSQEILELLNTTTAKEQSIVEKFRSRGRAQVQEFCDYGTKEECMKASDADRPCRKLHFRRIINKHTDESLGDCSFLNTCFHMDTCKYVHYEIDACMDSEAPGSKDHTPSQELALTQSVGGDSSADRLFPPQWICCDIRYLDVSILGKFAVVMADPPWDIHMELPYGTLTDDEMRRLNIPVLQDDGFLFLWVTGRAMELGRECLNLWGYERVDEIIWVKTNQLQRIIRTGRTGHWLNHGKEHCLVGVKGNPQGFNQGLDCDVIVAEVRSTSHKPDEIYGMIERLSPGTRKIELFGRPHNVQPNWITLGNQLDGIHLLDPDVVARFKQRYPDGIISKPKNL
Chain of METTL3/METTL14 heterodimer (Q9HCE5 whole entry partner): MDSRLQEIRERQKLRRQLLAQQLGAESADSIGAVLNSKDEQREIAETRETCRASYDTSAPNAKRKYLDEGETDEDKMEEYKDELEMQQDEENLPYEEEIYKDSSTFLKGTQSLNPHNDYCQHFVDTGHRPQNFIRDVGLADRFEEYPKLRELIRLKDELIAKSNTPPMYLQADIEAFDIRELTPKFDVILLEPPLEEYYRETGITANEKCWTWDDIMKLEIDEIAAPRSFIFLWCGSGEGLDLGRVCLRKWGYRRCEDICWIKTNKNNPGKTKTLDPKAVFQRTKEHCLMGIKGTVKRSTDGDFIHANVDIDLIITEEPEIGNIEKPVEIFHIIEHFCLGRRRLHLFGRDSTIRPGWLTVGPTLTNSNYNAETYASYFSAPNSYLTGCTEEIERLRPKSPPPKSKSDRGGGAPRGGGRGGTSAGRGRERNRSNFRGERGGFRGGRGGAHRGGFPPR

For `O=C(NCc1cn2cc(CNCC3CCCCC3)ccc2n1)c1cc(=O)n2ccccc2n1` [STM2457], the “m6A levels in METTL3-dependent substrates including HOXA10 and MYC (meRIP-qPCR)” value ([1]; MOLM-13, 1 µM, 24 or 48 hours) was “reduced m^6A levels”, the “m6A peaks reduced upon treatment” value ([1]; MOLM-13, 1 μM, 48 hours, of 11,909 m6A peaks identified) was 4,666 and the “half-life / exposure in vivo” value [2] was “sufficient half-life”. For the same compound, the “proliferation of human AML cell line panel” value [3] was “significant growth reduction in a concentration-dependent manner”, the polysome profile (MOLM-13 cells; MOLM-13, 1μM, 72 hours) was “loss of high polysome fractions” and the “overall RNA expression levels of BRD4 and SP1” value (MOLM-13 cells; MOLM-13, RT-qPCR of total RNA) was “showed no alterations”. The “clonogenic potential of primary murine AML cells” value (primary murine AML cells) was “significantly reduced”, the “bone marrow HSCs and early progenitors, peripheral blood counts, body weight” value (normal haematopoiesis) was “No significant changes” and the “m6A levels on poly-A+-enriched RNA of healthy bone marrow” value (normal haematopoiesis) was “significantly reduced”. For the same compound, the “colony forming of normal haematopoietic stem and progenitor cells (HSPCs)” value [4] was “no effect”, the “colony-forming ability of normal human cord blood CD34+ cells” value [5] was “did not affect” and the “CD48+ intensity of L-GMP cells” value ([6]; 30 mg/kg) was “increased”. The “engrafted AML cells in bone marrow” value ([6]; 30 mg/kg) was “reduction in the engrafted AML cells”, the spleen size ([6]; 30 mg/kg) was “reduction in spleen size” and the “CD93+ and L-GMP leukaemia stem cell populations” value ([6]; bone marrow, PDX 50 mg/kg and murine model 30 mg/kg) was “significantly reduced”. For the same compound, the “AML cells in peripheral blood after re-transplantation” value [6, 13] was “marked decrease”, the lifespan after re-transplantation [6, 13] was “significant lifespan prolongation” and the “human CD45+ cells in bone marrow and spleen” value ([7]; 50 mg/kg) was “reduction of human CD45^+ cells in bone marrow and spleen”. For the same compound, the “mouse lifespan in PDX” value ([7]; 50 mg/kg IP daily) was “significantly prolonged”, the “toxicity and body weight in PDX mice” value ([7]; 50 mg/kg IP daily) was “no overt toxicity or effect on mouse body weight” and the “engraftment and AML expansion in PDX” value ([7]; 50 mg/kg IP daily, 3 PDX models) was “impairment of engraftment and AML expansion”. The “total m6A levels on poly-A+-enriched RNA in PDX bone marrow” value ([7]; 30 or 50 mg/kg) was “significantly reduced”, the “inhibitory effect on kinase panel” value (panel of 468 kinases) was “no inhibitory effect” and the “SP1 and BRD4 protein levels” value [8] was “dose-dependent reduction”. For the same compound, the “inhibition of METTL16” value (METTL16) was “no inhibition”, the “apoptosis in human and mouse AML models” value ([9]; Annexin V, 1 µM) was “induced apoptosis” and the “cell cycle (BrdU)” value [9, 14] was “cell cycle arrest”. For the same compound, the “myeloid differentiation (CD11b/Mac1)” value [9, 14] was “significant myeloid differentiation”, the “m6A on poly-A+-enriched RNA” value [10] was “concentration-dependent reduction” and the “other RNA modifications (m6Am, m6_2A, m7G) on poly-A+-enriched RNA” value [10] was “No changes were detected”. For the same compound, the “apoptosis in normal non-leukaemic haemopoietic cells” value ([11]; Annexin V, 1 µM) was “not in normal non-leukaemic haemopoietic cells”, the “differentiation and cell cycle in HPC7” value ([11]; non-leukaemic HPC7, 1 µM) was “the same effects were not identified” and the “binding mode with SAM in the SPR running buffer” value [12] was “co-factor competitive binding mode”.

For `C[S+](CC[C@H](N)C(=O)[O-])C[C@H]1O[C@@H](n2cnc3c(N)ncnc32)[C@H](O)[C@@H]1O` (stereo partly shown) [SAM, S-adenosyl methionine], the Km (METTL3/14) is given as 0.1 µM.
